Measured values reported in PMC6459613 (ACS chemical biology, 2012).
“And” between values parts separate entries of the source, which are not always exact repeats. Identical values can stand only once. Values belong to the compound of their own block, whether it stands above or below them.

Assays:
GST-JNK1 = details: read-out: IC50 for displacing biotinylated pepJIP1 from GST-JNK1; cited from earlier work
JNK2α2 in HEK293T cells = assay: Western blot in HEK293T cells transfected with WT-JNK2α2; type: cell-based; details: for JNK2α2 autophosphorylation: HEK293T over-expressing JNK2α2, without anisomycin
Summary of the method: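 HEK293T cells were transfected with wild-type JNK2α2 or empty pcDNA3 vector. They were treated with DMSO or varying test compound concentrations without anisomycin, or with an ATP-competitive reference JNK inhibitor with and without anisomycin. Western blots assessed JNK2α2 autophosphorylation and c-Jun phosphorylation, from which an ED50 was estimated.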

JNK [1] = details: read-out: in-vitro cell-free IC50; ATP-competitive; cited from earlier work
[2] = test system: JNK activity in Jurkat T cells; details: cited from earlier work
RAW264.7 cells = details: LPS-stimulated RAW264.7 cells; cited from earlier work
[3] = test system: JNK pathway in HEK293 cells; assay: Western blot of phospho-JNK and phospho-c-Jun in anisomycin-treated HEK293 cells; type: cell-based; details: for activation (phosphorylation) of JNK isoforms / phosphorylation of c-Jun (phospho-Ser-63): HEK293, 5-100 μM, 12 hours, then anisomycin
Summary of the method: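 HEK293 cells were pretreated for 12 hours with DMSO or test compound at 5-100 μM. The JNK pathway was then induced with anisomycin (50-100 nM) for 5-10 minutes before lysis. Western blots detected phospho-JNK and phospho-c-Jun, and an ED50 was estimated.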

MDA-MB-231 cells [4] = assay: Transwell chemotactic cell migration assay; type: cell-based, human; details: for inhibition of migration: overnight, migration in response to serum
Summary of the method: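 Chemotactic migration of MDA-MB-231 cells was measured in transwells. Cells were treated overnight with DMSO or test compound at 50 or 100 μM, and viability was monitored. Migrated cells on the membrane underside were stained with crystal violet. Three independent repeats.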

MDA-MB-231 cells [5] = assay: Cell viability monitored during migration and wound assays; type: cell-based, human; details: for cell viability during the migration assay: transwell assay, 50 and 100 μM; for cell viability during the wound assay: up to 200 μM
JNK1 = JNK1 (Homo sapiens, UniProt P45983); assay: Phosphorylation of GST-c-Jun; type: biochemical
Summary of the method: (§1)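 Activated JNK isoforms phosphorylated GST-c-Jun (1-221) at 2 μM across a dose range of test compound. Dose-response data were fitted to V0 = V00 − V00·i/(i+K50) + V′, where K50 is the half-maximal concentration and V′ is the residual rate at saturating inhibitor.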

JNK3 = JNK3 (Homo sapiens, UniProt P53779); assay: Phosphorylation of GST-c-Jun; type: biochemical
Summary of the method: as §1

WT-MKK4 = WT-MKK4 (Homo sapiens, UniProt P45983); assay: Phosphorylation of inactive JNK1 by active MKK4; type: biochemical
WT-MKK7 = WT-MKK7 (Homo sapiens, UniProt P45983); assay: Phosphorylation of inactive JNK1 by active MKK7; type: biochemical
ERK1 = ERK1 (Homo sapiens, UniProt P27361); assay: MAP kinase selectivity assay, ERK1; type: biochemical
ERK2 = ERK2 (Homo sapiens, UniProt P28482); assay: MAP kinase selectivity assay, ERK2; type: biochemical
p38MAPKβ = p38MAPKβ (Homo sapiens, UniProt Q15759); assay: MAP kinase selectivity assay, p38MAPKβ; type: biochemical
p38MAPKγ = p38MAPKγ (Homo sapiens, UniProt P53778); assay: MAP kinase selectivity assay, p38MAPKγ; type: biochemical
p38MAPKδ = p38MAPKδ (Homo sapiens, UniProt O15264); assay: MAP kinase selectivity assay, p38MAPKδ; type: biochemical
[6] = test system: activated JNK1, JNK2 and JNK3; type: biochemical; details: read-out: IC50 values; range over JNK1, JNK2 and JNK3; GST-c-Jun 2 μM
Summary of the method: as §1

JNK [7] = assay: Steady-state kinetic analysis of c-Jun phosphorylation; type: biochemical; details: partial competitive inhibition model
Summary of the method: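 Initial velocities were measured with c-Jun varied at 0.63-20 μM and test compound fixed at several levels (0-50 μM), with saturating MgATP at 0.5 mM. Rates came from linear least-squares fits of product versus time. Double-reciprocal plots were checked for linearity. Data were fitted by nonlinear least squares to a partial competitive inhibition equation.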

[8] = test system: Akt phosphorylation mediated by JNK2α2; assay: Akt phosphorylation at Ser-473 in HEK293T cells transfected with WT-JNK2α2; type: cell-based; details: HEK293T transfected with WT-JNK2α2, without anisomycin
Summary of the method: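 Wild-type JNK2α2 was transfected into HEK293T cells. Cells were exposed to DMSO vehicle or a series of test compound concentrations, with no anisomycin stimulation. Akt activation was followed as phosphorylation at Ser-473.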

ERK2 pathway = assay: ERK pathway specificity in HEK293 cells, EGF induced; type: cell-based; details: 100 μM
Summary of the method: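 HEK293 cells received DMSO or test compound (0-100 μM) for 12 hours. The ERK pathway was then induced with 50 ng EGF for 5-10 minutes and cells were lysed. Lysates were run on 10% SDS-PAGE and western blotted for phospho-ERK and phospho-p90RSK.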

JNK2α2 (Y130A) = assay: c-Jun phosphorylation in HEK293T cells transfected with JNK2α2; type: cell-based; details: 0-100 μM
Summary of the method: (§2)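 HEK293T cells were transfected with JNK2α2 DRS mutants (Y130A or C163A) or empty pcDNA3 vector and treated with test compound (0–100 μM). Western blots tracked JNK autophosphorylation and c-Jun phosphorylation, compared with non-transfected cells. Results are representative of three independent experiments.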

JNK2α2 (C163A) = assay: as above; type: cell-based; details: 0-100 μM
Summary of the method: as §2

MDA-MB-231 cells [9] = assay: Scratch wound closure assay; type: cell-based, human; details: 100 and 200 μM, 24 hrs post-wounding
Summary of the method: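 MDA-MB-231 cells were pretreated with graded concentrations of test compound. A scratch wound was then made and medium was replaced with 1% FBS-containing medium. Wound closure was measured at 0 and 24 h post-wounding, with viability checked alongside. Three independent experiments.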

Sequence of WT-MKK4 (P45983 whole entry): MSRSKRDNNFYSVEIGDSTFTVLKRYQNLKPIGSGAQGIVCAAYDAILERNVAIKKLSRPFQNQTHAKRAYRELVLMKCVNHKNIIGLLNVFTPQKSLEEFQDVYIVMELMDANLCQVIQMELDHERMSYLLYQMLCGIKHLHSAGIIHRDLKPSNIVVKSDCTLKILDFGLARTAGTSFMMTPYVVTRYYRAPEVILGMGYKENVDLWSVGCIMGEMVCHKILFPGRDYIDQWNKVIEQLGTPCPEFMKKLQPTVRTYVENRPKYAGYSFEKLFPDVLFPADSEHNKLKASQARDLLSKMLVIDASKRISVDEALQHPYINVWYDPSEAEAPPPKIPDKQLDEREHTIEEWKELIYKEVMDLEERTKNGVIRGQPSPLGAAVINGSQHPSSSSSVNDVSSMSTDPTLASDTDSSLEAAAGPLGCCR
Sequence of ERK1 (P27361 whole entry, species assumed): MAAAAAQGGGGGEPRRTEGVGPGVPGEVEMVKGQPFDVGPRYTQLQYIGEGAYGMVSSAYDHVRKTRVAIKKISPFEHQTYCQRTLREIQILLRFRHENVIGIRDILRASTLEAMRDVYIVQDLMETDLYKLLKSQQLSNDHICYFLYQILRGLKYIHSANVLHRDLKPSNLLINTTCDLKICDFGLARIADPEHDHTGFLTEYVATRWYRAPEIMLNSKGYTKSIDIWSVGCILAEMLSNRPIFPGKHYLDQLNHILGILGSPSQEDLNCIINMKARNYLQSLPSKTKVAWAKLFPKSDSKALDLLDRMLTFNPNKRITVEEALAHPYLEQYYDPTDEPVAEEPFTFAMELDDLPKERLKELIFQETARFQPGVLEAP
Sequence of ERK2 (P28482 whole entry, species assumed): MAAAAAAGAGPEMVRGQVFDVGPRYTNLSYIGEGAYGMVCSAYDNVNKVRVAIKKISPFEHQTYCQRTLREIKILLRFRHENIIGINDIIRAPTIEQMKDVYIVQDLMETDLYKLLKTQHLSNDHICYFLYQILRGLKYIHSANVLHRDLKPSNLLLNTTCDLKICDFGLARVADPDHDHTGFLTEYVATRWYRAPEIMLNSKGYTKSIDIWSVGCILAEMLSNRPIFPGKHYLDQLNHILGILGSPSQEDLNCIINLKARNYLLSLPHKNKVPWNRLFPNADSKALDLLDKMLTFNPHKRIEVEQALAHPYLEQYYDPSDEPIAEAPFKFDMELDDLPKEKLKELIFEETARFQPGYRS
Sequence of JNK3 (P53779 whole entry): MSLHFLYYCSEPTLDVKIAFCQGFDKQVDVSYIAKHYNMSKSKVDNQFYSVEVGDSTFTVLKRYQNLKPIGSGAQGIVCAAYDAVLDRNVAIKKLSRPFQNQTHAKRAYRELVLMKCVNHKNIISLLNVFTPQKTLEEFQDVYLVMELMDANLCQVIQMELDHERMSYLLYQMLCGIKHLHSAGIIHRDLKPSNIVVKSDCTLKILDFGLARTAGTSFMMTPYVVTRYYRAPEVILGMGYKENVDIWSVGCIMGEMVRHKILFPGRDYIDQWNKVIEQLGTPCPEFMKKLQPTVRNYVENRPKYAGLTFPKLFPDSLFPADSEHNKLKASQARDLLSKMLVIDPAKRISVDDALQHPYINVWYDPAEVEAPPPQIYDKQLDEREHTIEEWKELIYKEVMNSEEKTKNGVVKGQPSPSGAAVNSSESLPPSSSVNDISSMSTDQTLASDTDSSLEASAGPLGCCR
Sequence of p38MAPKγ (P53778 whole entry): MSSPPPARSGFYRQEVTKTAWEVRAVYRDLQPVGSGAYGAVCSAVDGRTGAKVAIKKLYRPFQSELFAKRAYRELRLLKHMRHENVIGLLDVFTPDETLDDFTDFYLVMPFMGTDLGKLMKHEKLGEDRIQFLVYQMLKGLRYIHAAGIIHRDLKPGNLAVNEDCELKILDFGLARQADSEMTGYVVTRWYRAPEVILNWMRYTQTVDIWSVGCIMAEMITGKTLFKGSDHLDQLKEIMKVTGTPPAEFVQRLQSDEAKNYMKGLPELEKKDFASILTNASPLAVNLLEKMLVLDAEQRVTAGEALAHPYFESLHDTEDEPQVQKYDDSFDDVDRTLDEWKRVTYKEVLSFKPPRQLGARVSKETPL
Sequence of p38MAPKδ (O15264 whole entry): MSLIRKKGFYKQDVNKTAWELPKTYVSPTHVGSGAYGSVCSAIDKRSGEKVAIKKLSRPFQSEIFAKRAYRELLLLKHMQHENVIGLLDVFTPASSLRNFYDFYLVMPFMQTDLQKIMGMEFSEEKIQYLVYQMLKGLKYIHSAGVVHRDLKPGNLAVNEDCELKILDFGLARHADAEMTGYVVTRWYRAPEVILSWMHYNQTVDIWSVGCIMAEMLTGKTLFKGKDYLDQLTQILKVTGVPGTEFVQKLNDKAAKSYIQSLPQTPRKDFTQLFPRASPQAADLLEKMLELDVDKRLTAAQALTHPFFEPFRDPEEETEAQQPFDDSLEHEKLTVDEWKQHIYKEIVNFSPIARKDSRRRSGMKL
Sequence of JNK1 (P45983 whole entry, canonical isoform): as the sequence (P45983 whole entry) above
Sequence of WT-MKK7 (P45983 whole entry): as above
Sequence of p38MAPKβ (Q15759 whole entry): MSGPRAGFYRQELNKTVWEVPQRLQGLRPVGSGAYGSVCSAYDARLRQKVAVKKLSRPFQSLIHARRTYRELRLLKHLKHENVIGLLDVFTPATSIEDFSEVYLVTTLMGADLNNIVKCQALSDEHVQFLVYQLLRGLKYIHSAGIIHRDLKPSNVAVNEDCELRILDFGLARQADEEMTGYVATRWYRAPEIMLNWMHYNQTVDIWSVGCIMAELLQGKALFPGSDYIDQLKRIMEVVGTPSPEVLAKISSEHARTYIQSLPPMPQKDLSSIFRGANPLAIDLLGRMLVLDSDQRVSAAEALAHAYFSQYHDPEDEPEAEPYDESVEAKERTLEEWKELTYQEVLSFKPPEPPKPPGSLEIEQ

Compound: O=c1[nH]nc(Sc2ncc([N+](=O)[O-])s2)n1-c1ccc2c(c1)OCCO2 [BI-78D3]
IC50 (GST-JNK1): 500 nM

Compound: Oc1c2ccccc2c2c3c(cccc13)N=N2 [SP600125, reference compound]
JNK2α2 phosphorylation in cells stimulated using anisomycin (JNK2α2 in HEK293T cells; HEK293T over-expressing JNK2α2, with anisomycin): no longer able to inhibit | JNK2α2 autophosphorylation (JNK2α2 in HEK293T cells): autophosphorylation was inhibited | IC50 (JNK [1]): 40 to 100 nM | ED50 for JNK activity [2]: ~10 µM

Compound: COc1cc([C@H]2O[C@H](c3ccc4c(c3)OCO4)[C@H](C)[C@H]2C)ccc1O[C@H](C)[C@@H](O)c1ccc2c(c1)OCO2 [saucerneol F]
nitric oxide (NO) production (RAW264.7 cells): inhibits nitric oxide (NO) production in a dose-dependent manner

Compound: (+)-zuonin A
activation (phosphorylation) of JNK isoforms [3]: inhibits neither JNK activation nor c-Jun phosphorylation | phosphorylation of c-Jun (phospho-Ser-63) [3]: inhibits neither JNK activation nor c-Jun phosphorylation | effect on cell migration (MDA-MB-231 cells [4]; 50 and 100 μM): able to mildly suppress cell migration | cell viability during the migration assay (MDA-MB-231 cells [5]): unaffected | cell viability during the wound assay (MDA-MB-231 cells [5]): unaffected

% Inhibition at Saturating (−)-zuonin A (200 μM) (JNK1; 200 μM): 75% | IC50 (JNK1; GST-c-Jun 2 μM): 1700 ± 260 nM | % Inhibition at Saturating (−)-zuonin A (200 μM) (JNK3; 200 μM): 73% | IC50 (JNK3; GST-c-Jun 2 μM): 1740 ± 160 nM | % Inhibition at Saturating (−)-zuonin A (200 μM) (WT-MKK4; 200 μM, phosphorylation of JNK): 77% | IC50 (WT-MKK4; inhibits the phosphorylation of JNK (inactive JNK1) by MKK4): ~1800 nM and 1800 nM | % Inhibition at Saturating (−)-zuonin A (200 μM) (WT-MKK7; 200 μM, phosphorylation of JNK): 50% | IC50 (WT-MKK7; inhibits the phosphorylation of JNK (inactive JNK1) by MKK7): 1990 ± 150 nM | IC50 (ERK1): > 200 µM | % Inhibition at Saturating (−)-zuonin A (200 μM) (ERK1; 200 μM): 10% | IC50 (ERK2): > 200 µM | % Inhibition at Saturating (−)-zuonin A (200 μM) (ERK2; 200 μM): 10% | % Inhibition at Saturating (−)-zuonin A (200 μM) (p38MAPKβ): 15% | IC50 (p38MAPKγ): > 200 µM | % Inhibition at Saturating (−)-zuonin A (200 μM) (p38MAPKγ; 200 μM): 10% | IC50 (p38MAPKδ): > 200 µM | % Inhibition at Saturating (−)-zuonin A (200 μM) (p38MAPKδ; 200 μM): 10% | IC50 [6]: 1700 to 2900 nM
Compound: (−)-zuonin A
α (factor by which affinity of JNK for c-Jun is weakened) (JNK [7]): ~5 | β (effect on kcat) (JNK [7]): 1 | activation (phosphorylation) of JNK isoforms [3]: blunts the activation of the JNK isoforms in cells in a dose-dependent manner | phosphorylation of c-Jun (phospho-Ser-63) [3]: clearly blunted | ED50 for inhibiting JNK phosphorylation ([3]; HEK293 cells, stimulation by anisomycin): around 25 μM | JNK2α2 autophosphorylation (JNK2α2 in HEK293T cells): unable to inhibit JNK2α2 autophosphorylation even at a concentration of 100 μM | ED50 for phosphorylation of c-Jun mediated by over-expressed JNK2α2 (JNK2α2 in HEK293T cells; HEK293T, without anisomycin): approximately 25 μM | Akt phosphorylation (Ser-473) mediated by JNK2α2 [8]: able to inhibit Akt phosphorylation | phosphorylation of ERK or its protein substrate p-90RSK (ERK2 pathway): no effect | sensitivity of c-Jun phosphorylation (JNK2α2 (Y130A)): more sensitive | sensitivity of c-Jun phosphorylation (JNK2α2 (C163A)): unresponsive | inhibition of migration (MDA-MB-231 cells [4]; 50 μM): approximately 45% | inhibition of migration (MDA-MB-231 cells [4]; 100 μM): ~80% | wound closure (MDA-MB-231 cells [9]): sufficient to inhibit wound closure | cell viability during the migration assay (MDA-MB-231 cells [5]): unaffected | cell viability during the wound assay (MDA-MB-231 cells [5]): unaffected
